Measurements published in the RNAGym collection of RNA variant scans (doi:10.1038/s41586-018-0170-7).

B1: tRNA (parent)
chain: GUUCCGUUGGCGUAAUGGUAACGCGUCUCCCUCCUAAGGAGAAGACUGCGGGUUCGAGUCCCGUACGGAACG

Variants of: B1
Test: yeast fitness, log relative to wild type (ln ratio); higher = fitter; tRNA-Arg(CCU), competitive growth, 37 C, 1 M NaCl
Summary of the method: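 A combinatorial tRNA-Arg(CCU) variant library was carried on a HIS3 centromeric plasmid in BY4742 lacking the chromosomal gene, from two independent transformations. Pools grew 4 generations in SC-HIS at 30 °C, then ~6.5 generations (~26.5 h) in SC-HIS 1M NaCl at 37 °C, with three outputs per input. Variants were counted by 125 bp paired-end Illumina sequencing. Fitness is ln of each genotype's generations (OD-scaled log2 output/input frequency, inverse-variance weighted across replicates) over the wild-type's.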

Variant | yeast fitness (ln)
G6A C46U C66U A69G A70U | -0.202
G6A C46U C66A A69G A70U | -0.178
G6A C46U C66A A69G A70G | -0.148
G6A C46U C71U | -0.359
G6U C27U A43C C46U C66U A69G A70U | -0.416
G6U C27U A43C C46U C66U A69G A70G | -0.396
G6U C27U C46U C66U A69G A70U C71U | -0.51
G6U A43C | -0.132
G6U C27U A43C C66A A69G A70G C71U | -0.338
G6U A69G A70G C71U | -0.282
G6U C27U A43C C66U A70U C71U | -0.372
G6U C27U C46U A69G A70G C71U | -0.342
G6A C27U C66A A70G C71U | -0.364
G6A C27U A69G C71U | -0.243
G6U A43C C66A A69G C71U | -0.368
G6U C27U A43C C46U C66A A70G | -0.123
G6U C27U A43C C46U C66A A70U | -0.382
G6U C27U C46U A69G C71U | -0.314
G6A C27U C66A A70U C71U | -0.246
G6U C27U A43C C66A A70G C71U | -0.217
G6U A43C A69G C71U | -0.389
G6A C46U C66U A70U C71U | -0.423
G6U A43C C46U | -0.193
G6U C27U A43C A69G A70U C71U | -0.462

Variant | yeast fitness (ln)
G6U C27U C46U C66U A70G | -0.207
G6U C27U C46U C66U A70U | -0.19
G6U A43C C46U C66U A70U C71U | -0.359
G6U A43C C66U A70G C71U | -0.392
G6U C27U C46U A70U C71U | -0.214
G6A C46U A70G | -0.226
G6A C46U A70U | -0.237
G6U C27U A43C C46U | -0.155
G6A C27U C66A A70G | -0.136
G6A C27U C66A A70U | -0.107
G6A C66U A70G C71U | -0.358
G6U C27U A69G C71U | -0.342
G6U C27U A43C C46U C66U | -0.271
G6U C27U A43C C46U C66A | -0.0176
G6U A69G A70G | -0.16
G6U A69G A70U | -0.145
G6A C46U C66A A70U C71U | -0.211
G6U C27U C46U C66U A69G C71U | -0.543
G6A C27U A43C C71U | -0.184
G6U C27U A43C C46U C66A A69G A70U C71U | -0.611
G6A C27U C66A | -0.192
G6A C27U C66U | -0.0352
G6U C27U A43C C46U C66U A69G C71U | -0.432
G6A C27U C46U C66U A69G A70U | -0.196

Variant | yeast fitness (ln)
G6A C27U C46U C66U A69G A70G | -0.213
G6U A43C C46U C66A A69G A70G C71U | -0.167
G6U C27U A43C C46U C66A A69G A70U | -0.462
G6U C27U A43C C46U C66A A69G A70G | -0.471
G6U C27U A43C C46U C66U A70U C71U | -0.467
G6U A43C C66A A69G A70G | -0.373
G6U A43C C66A A69G A70U | -0.215
G6U C27U C46U C66A A70G C71U | -0.434
G6A C46U C66U A69G C71U | -0.0544
G6U A43C C46U C66A A70U | -0.113
G6U A43C C46U C66A A70G | -0.0224
G6U A43C C66U A69G A70U | -0.356
G6U A43C C66U A69G A70G | -0.333
G6U C27U A43C C46U C66A C71U | -0.299
G6A C66U A69G A70G C71U | -0.41
G6U C27U C46U C66U C71U | -0.359
G6A C71U | -0.23
G6A C27U C66U A70U C71U | -0.312
G6U A43C C46U A69G A70G | -0.232
G6U A43C C46U A69G A70U | -0.236
G6U C27U A43C C66A A69G A70U C71U | -0.389
G6A C27U C46U C66A | -0.126
G6A C27U C46U C66U | -0.0122
G6U A43C C46U A70U C71U | -0.225

Variant | yeast fitness (ln)
G6U C27U A43C C46U A69G A70U | -0.245
G6U C27U A43C C46U A69G A70G | -0.339
G6U C27U C46U C66A A69G A70G | -0.243
G6U C27U C46U C66A A69G A70U | -0.196
G6U A43C C46U C66U A69G A70U C71U | -0.42
G6U A43C C46U C66U C71U | -0.254
G6U C27U C66A A69G A70G C71U | -0.329
G6U A43C C46U A69G A70G C71U | -0.308
G6A C66U A69G A70U | -0.335
G6A C66U A69G A70G | -0.0412
G6U A43C A69G A70U C71U | -0.447
G6A C27U C46U A70G C71U | -0.206
G6U C27U A43C C46U C66U A70G C71U | -0.378
G6A C46U C66A A70G | -0.117
G6A C46U C66A A70U | -0.0387
G6A C27U C46U C66U C71U | -0.0799
G6U C27U C46U C66A C71U | -0.0489
G6U A43C C46U A69G C71U | -0.234
G6U A43C A69G | -0.328
G6U A43C C46U C66U A69G C71U | -0.321
G6U C27U A43C C46U C66U A69G A70U C71U | -0.535
G6U C27U A43C C66U A69G A70U C71U | -0.341
G6U A43C C46U C66A A69G C71U | -0.548
G6U A43C C46U C66U A69G | -0.261

Variant | yeast fitness (ln)
G6U C27U A43C A69G C71U | -0.384
G6A C46U A69G A70U | -0.176
G6A C46U A69G A70G | -0.18
G6U C27U A43C C66A A69G | -0.264
G6U C27U A43C C46U A69G A70U C71U | -0.45
G6U C27U A69G | -0.222
G6U C27U A43C C71U | -0.281
G6U C27U A43C C66U A69G A70U | -0.349
G6U C27U A43C C66U A69G A70G | -0.528
G6A C46U C66A C71U | -0.349
G6A C27U C46U A69G A70U C71U | -0.331
G6A C46U A69G A70U C71U | -0.218
G6U C27U C46U C66A A69G A70G C71U | -0.254
G6A C27U C66A C71U | -0.168
G6U C27U | -0.111
G6U A43C C46U C66U A69G A70G C71U | -0.325
G6U C27U C66A A70U C71U | -0.29
G6A C46U C66U A69G A70G C71U | -0.581
G6U C27U C46U A69G A70U C71U | -0.457
G6A C27U C46U C66A A70U C71U | -0.234
G6A C46U C66U A69G A70U C71U | -0.35
G6U C27U A43C A69G A70U | -0.391
G6U C27U A43C A69G A70G | -0.401
G6U A43C C66A | -0.0198

Variant | yeast fitness (ln)
G6U A43C C66U | -0.23
G6A C66A A69G A70G C71U | -0.163
G6A C27U C46U C66U A69G A70G C71U | -0.215
G6A C46U C66U A70G C71U | -0.229
G6U C27U A43C C66U A69G C71U | -0.395
G6U C27U A43C C66A A70U | -0.185
G6U C27U A43C C66A A70G | -0.293
G6U C27U C66U A69G A70U | -0.329
G6U C27U C66U A69G A70G | -0.306
G6U C27U C66U A69G A70G C71U | -0.355
G6U A43C C66A A70U | -0.307
G6U A43C C66A A70G | -0.0733
G6U C27U A43C C46U C66A A69G C71U | -0.439
G6U C27U A70G C71U | -0.368
G6A C27U C46U C66A A70G C71U | -0.252
G6U C27U C66U | -0.321
G6U C27U C66A | -0.0293
G6A C27U C46U A69G | -0.183
G6U C27U A70G | -0.302
G6U C27U A70U | -0.208
G6U C27U C46U A70G C71U | -0.321
G6A C66U A69G | -0.0231
G6U C27U A43C C46U A70U C71U | -0.336
G6U A70U C71U | -0.14

Variant | yeast fitness (ln)
G6U C27U A43C C46U C66A A69G | -0.0652
G6A C27U A69G A70G C71U | -0.265
G6U A43C A69G A70G | -0.371
G6U A43C A69G A70U | -0.371
G6A C46U A70G C71U | -0.145
G6A C27U C46U C66U A69G A70U C71U | -0.302
G6U A43C C46U A69G A70U C71U | -0.438
G6A C27U C46U C66U A69G | -0.0373
G6U A43C C66A A70G C71U | -0.177
G6U C27U A43C C66A A69G A70G | -0.453
G6U C27U A43C C66A A69G A70U | -0.282
G6U C27U A43C C66U A70G C71U | -0.352
G6U A43C C66A C71U | -0.177
G6A C66A A69G A70G | -0.159
G6U A43C C46U C66A A69G A70U | -0.113
G6U A43C C46U C66A A69G A70G | -0.147
G6A C27U C46U A70G | -0.132
G6A C27U C46U A70U | -0.144
G6U C27U A43C C66U C71U | -0.34
G6A C46U C66U | 0.00319
G6A C46U C66A | -0.0719
G6U C27U A69G A70U | -0.214
G6U C27U A69G A70G | -0.33
